Test results from ChEMBL document CHEMBL4373712, “Bioactivatable Pseudotripeptidization of Cyclic Dipeptides To Increase the Affinity toward Oligopeptide Transporter 1 for Enhanced Oral Absorption: An Application to Cyclo(l-Hyp-l-Ser) (JBP485)” (J Med Chem, 2019).
One block for each compound: values may come before it. Calls of active or inactive are those of the source. The rule behind the calls is not given here.

Tests used:
[1] = Cmax in Sprague-Dawley rat at 6 mg/kg, iv by UPLC-MS/MS analysis; format: ADME, organism-based; design: dose 6 mg/kg, route intravenous; settings: in vivo
How it was run: (§1)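 Male SD rats, 200-250 g, fasted 12 h with water, n=6. Oral dose of 12 mg/kg as JBP485 equivalent; dose-effect arms at 12 and 100 mg/kg. JBP485 given iv at 6 mg/kg as the reference. Jugular blood taken at 0.083-10 h. Plasma JBP485 by UPLC-MS/MS. Absolute F = (AUCpo×Div)/(AUCiv×Dpo)×100%, using AUC0-t.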

[2] = Terminal half-life in Sprague-Dawley rat at 12 mg/kg, po by UPLC-MS/MS analysis; format: ADME, organism-based; settings: in vivo, read-out: beta t1/2 (converted)
How it was run: (§2)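 Fasted male SD rats (200–250 g), oral 12 mg/kg (prodrugs calculated as JBP485). Jugular blood 0.083–10 h, centrifuged, plasma JBP485 by UPLC-MS/MS; n=6.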

[3] = Oral bioavailability in Sprague-Dawley rat at 12 mg/kg by UPLC-MS/MS analysis; format: ADME, organism-based; settings: in vivo; how it was run: as §1
[4] = Cmax in Beagle dog at 12 mg/kg, po by UPLC-MS/MS analysis; format: ADME, organism-based, Canis lupus familiaris; design: dose 12 mg/kg, route oral; settings: in vivo
How it was run: (§3)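 Male beagle dogs, 2 years old, 8-10 kg, n=6. Single oral dose of 12 mg/kg (prodrug dosed as JBP485 equivalent) given in aqueous solution. Jugular venipuncture blood taken at 0.167-8 h into sodium heparin tubes. Plasma JBP485 measured by UPLC-MS/MS; AUC0-t and Cmax from the concentration-time profiles.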

[5] = Terminal half life in Beagle dog at 12 mg/kg, po by UPLC-MS/MS analysis; format: ADME, organism-based, Canis lupus familiaris; settings: in vivo, read-out: beta t1/2 (converted)
How it was run: (§4)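 Male beagle dogs, 2 years old, 8–10 kg, dosed orally at 12 mg/kg (prodrug calculated as JBP485) in aqueous solution. Jugular blood taken 0.167–8 h into heparin, centrifuged, plasma JBP485 by UPLC-MS/MS; n=6.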

Rattus norvegicus [6] = experiment: (§5) Anti-hepatitis activity in ANIT-induced Sprague-Dawley rat model of liver injury assessed as reduction in liver necrosis at 6.25 to 12.5 mg/kg, ip administered 30 mins prior to ANIT challenge and subsequent dosing at 8, 22, 32, and 46 hrs post ANIT challenge and measured 48 hrs post ANIT challenge by H and E staining-based assay; format: functional, organism-based
How it was run: (§6)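 ANIT 50 mg/kg ip liver-injury model in male SD rats, 6 per group. Oral or ip treatment at 30 min before and 8, 22, 32 and 46 h after ANIT. Liver excised at 48 h, fixed in 4% formalin, stained with H&E, and examined microscopically for hepatocellular edema and necrosis.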

Rattus norvegicus [7] = experiment: as §5, with “hepatocellular edema” for “liver necrosis”; format: functional, organism-based; how it was run: as §6
Rattus norvegicus [8] = experiment: as §5, with “25” for “12.5”, “po” for “ip”; format: functional, organism-based; how it was run: as §6
Rattus norvegicus [9] = experiment: as §5, with “serum aspartate aminotransferase level” for “liver necrosis”, “challenge” for “challenge by H and E staining-based assay”; format: functional, organism-based
How it was run: (§7)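 ANIT (50 mg/kg ip, olive oil) cholestatic liver injury in male SD rats, 6 per group. Oral or ip dosing (UDCA 100 mg/kg po in CMC-Na) at 30 min before and 8, 22, 32 and 46 h after ANIT. Serum collected at 48 h from the abdominal aorta; ALT and AST activities measured with kits.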

Rattus norvegicus [10] = experiment: as §5, with “serum aspartate aminotransferase level” for “liver necrosis”, “25” for “12.5”, “po” for “ip”, “challenge” for “challenge by H and E staining-based assay”; format: functional, organism-based; how it was run: as §7
Rattus norvegicus [11] = experiment: as §5, with “serum alanine aminotransferase level” for “liver necrosis”, “25” for “12.5”, “po” for “ip”, “challenge” for “challenge by H and E staining-based assay”; format: functional, organism-based; how it was run: as §7
Rattus norvegicus [12] = experiment: Anti-hepatitis activity in ANIT-induced ip dosed Sprague-Dawley rat model of cholestasis assessed as reduction in serum total bilirubin level administered 30 mins prior to ANIT challenge and subsequent dosing at 8, 22, 32, and 46 hrs post ANIT challenge and measured 48 hrs post ANIT challenge; format: functional, organism-based
How it was run: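 Male SD rats, 6 weeks old, fasted 12 h, 6 per group. Cholestasis induced by ANIT 50 mg/kg ip in olive oil. Test agents were given in water; UDCA 100 mg/kg was given orally in CMC-Na. Dosing at 30 min before and 8, 22, 32 and 46 h after ANIT. Serum taken from the abdominal aorta under chloral hydrate anesthesia at 48 h; total bilirubin measured with an assay kit.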

[13] = AUC (0 to t) in Sprague-Dawley rat assessed as JBP485 level at 100 mg/kg, po by LC-MS/MS analysis; format: ADME, organism-based; settings: in vivo; how it was run: as §1
[14] = Terminal half life in Sprague-Dawley rat assessed as JBP485 level at 100 mg/kg, po by LC-MS/MS analysis; format: ADME, organism-based; settings: in vivo
How it was run: (§8)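 Male SD rats (200–250 g) fasted 12 h, given JBP485 or prodrug (calculated as JBP485) orally at 12 or 100 mg/kg. Jugular blood sampled 0.083–10 h, plasma JBP485 by UPLC-MS/MS; n=6.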

[15] = Tmax in Sprague-Dawley rat assessed as JBP485 level at 100 mg/kg, po by LC-MS/MS analysis; format: ADME, organism-based; settings: in vivo; how it was run: as §8
[16] = Ratio of half-life in pH 7.2 phosphate buffer to half-life in Sprague-Dawley rat intestinal homogenates; format: ADME, tissue-based; settings: tissue homogenate
[17] = Ratio of half-life in pH 7.2 phosphate buffer to half-life in Sprague-Dawley rat plasma; format: ADME
[18] = AUC (0 to t) in Sprague-Dawley rat assessed as JBP485 level at 12 mg/kg equiv of JBP485 administered orally by UPLC-MS/MS analysis; format: ADME, organism-based; settings: in vivo, po; how it was run: as §1
[19] = Cmax in Sprague-Dawley rat assessed as JBP485 level at 12 mg/kg equiv of JBP485 administered orally by UPLC-MS/MS analysis; format: ADME, organism-based; design: dose 12 mg/kg, route oral; settings: in vivo, po; how it was run: as §1
[20] = Tmax in Sprague-Dawley rat assessed as JBP485 level at 12 mg/kg equiv of JBP485 administered orally by UPLC-MS/MS analysis; format: ADME, organism-based; settings: in vivo, po; how it was run: as §2
[21] = Oral bioavailability in Sprague-Dawley rat assessed as JBP485 level at 12 mg/kg equiv of JBP485 by UPLC-MS/MS analysis; format: ADME, organism-based; settings: in vivo; how it was run: as §1
[22] = AUC (0 to t) in Beagle dog assessed as JBP485 level at 12 mg/kg equiv of JBP485 administered orally by UPLC-MS/MS analysis; format: ADME, organism-based, Canis lupus familiaris; settings: in vivo, po; how it was run: as §3
[23] = Cmax in Beagle dog assessed as JBP485 level at 12 mg/kg equiv of JBP485 administered orally by UPLC-MS/MS analysis; format: ADME, organism-based, Canis lupus familiaris; design: dose 12 mg/kg, route oral; settings: in vivo, po; how it was run: as §3
[24] = Tmax in Beagle dog assessed as JBP485 level at 12 mg/kg equiv of JBP485 administered orally by UPLC-MS/MS analysis; format: ADME, organism-based, Canis lupus familiaris; settings: in vivo, po; how it was run: as §4
[25] = Terminal half life in Beagle dog assessed as JBP485 level at 12 mg/kg equiv of JBP485 administered orally by UPLC-MS/MS analysis; format: ADME, organism-based, Canis lupus familiaris; settings: in vivo, po; how it was run: as §4

Cmax [1]: 334.91 nM/ml
half-life [2]: 2.12 h
bioavailability [3]: 21%
Cmax [4]: 26.65 nM/ml
half-life [5]: 5.23 h
AUCt [13]: 324 µM·h
beta t1/2 [14]: 1.5 h
Tmax [15]: 1.5 h
SMILES: O=C1N[C@@H](CO)C(=O)N2C[C@H](O)C[C@@H]12
Activity (Rattus norvegicus [6]): Active
Activity (Rattus norvegicus [7]): Active
Activity (Rattus norvegicus [8]): Active
Activity (Rattus norvegicus [9]): Active
Activity (Rattus norvegicus [10]): Active
Activity (Rattus norvegicus [11]): Active
Activity (Rattus norvegicus [12]): Dose-dependent effect

Ratio [16]: 3 to 35
Ratio [17]: 3 to 35
AUCt [18]: 194.47 nM/ml.hr
Cmax [19]: 113 µM
Tmax [20]: 0.57 h
F [21]: 50.1%
AUCt [22]: 233.25 nM/ml.hr
Cmax [23]: 85.9 nM/ml
Tmax [24]: 0.58 h
beta t1/2 [25]: 1.68 h
SMILES: CC(C)[C@H](N)C(=O)OC[C@@H]1NC(=O)[C@@H]2C[C@@H](O)CN2C1=O
